This is an account of results in ChEMBL document CHEMBL3525966, “Compartmental and enzyme kinetic modeling to elucidate the biotransformation pathway of a centrally acting antitrypanosomal prodrug” (Drug Metab Dispos, 2013).

Data set [1] has as its system Liver microsome. In words: Drug metabolism in human liver microsomes assessed as (Z)-N'-hydroxy-6-(5-(5-((Z)-N'-methoxycarbamimidoyl)pyridin-2-yl)furan-2-yl nicotinimidamide formation measured per mg of protein by HPLC-MS/MS analysis. The class given is ADME. The procedure, abridged:
(§1)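 M1 formation kinetics: HLM or RLM (0.5 mg/mL) in phosphate pH 7.4 with MgCl2, DB868 0.1–100 µM, started with 2 mM NADPH. Run 5 min (HLM) or 10 min (RLM) under initial-rate conditions (<20% consumption) in triplicate. Quantified by HPLC/MS/MS with d6-DB868 internal standard. Fitted to a one-enzyme (HLM) or two-enzyme (RLM) Michaelis–Menten model; Clint = Vmax/Km.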

The nature of data set [2]: Drug metabolism in sandwich-cultured human hepatocytes assessed as (Z)-N'-hydroxy-6-(5-(5-((Z)-N'-methoxycarbamimidoyl)pyridin-2-yl)furan-2-yl)nicotinimidamide at 10 uM after 4 hrs of incubation by HPLC-MS/MS analysis. Format: ADME, cell-based, Hepatocyte. The procedure, abridged:
(§2)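 Sandwich-cultured hepatocytes were used on day 5 (human) or day 4 (rat) and rinsed with warm phenol-red-free DMEM. They were then exposed to 10 µM DB868 (0.1–0.2% DMSO) at 37°C. Medium and methanol/water cell lysates were collected at 0.5, 2, 4 and 24 h. Analytes were quantified by HPLC/MS/MS with deuterated internal standards; protein by Bradford. Replicates: 6 (human) or 4 (rat).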

The target of the next data set is T1, Cytochrome P450 1A2 (Homo sapiens, UniProt P05177).
T1 sequence (P05177 whole entry): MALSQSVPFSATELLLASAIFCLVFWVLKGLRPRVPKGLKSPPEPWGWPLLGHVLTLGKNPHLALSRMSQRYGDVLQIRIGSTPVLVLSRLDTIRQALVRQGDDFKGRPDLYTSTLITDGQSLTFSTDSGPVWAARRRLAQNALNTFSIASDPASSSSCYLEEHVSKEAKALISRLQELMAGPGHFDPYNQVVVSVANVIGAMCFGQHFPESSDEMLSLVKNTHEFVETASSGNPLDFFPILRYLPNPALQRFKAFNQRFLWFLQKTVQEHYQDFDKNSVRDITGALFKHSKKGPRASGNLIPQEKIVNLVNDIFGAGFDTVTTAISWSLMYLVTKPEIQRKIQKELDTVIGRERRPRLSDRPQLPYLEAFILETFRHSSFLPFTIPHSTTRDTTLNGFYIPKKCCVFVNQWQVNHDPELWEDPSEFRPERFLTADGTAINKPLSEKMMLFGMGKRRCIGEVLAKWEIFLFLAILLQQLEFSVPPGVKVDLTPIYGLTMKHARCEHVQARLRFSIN
In words: Prodrug conversion assessed as human recombinant CYP1A2-mediated (3Z,3'Z)-6,6'-(furan-2,5-diyl)bis(N'-hydroxynicotinimidamide) formation at 5 uM after 180 mins incubation by HPLC-UV chromatogram. Format: ADME. The following applies: recombinant enzyme, 15 min, in the assay text read “15 mins” for “180 mins”. The procedure, abridged: (§3)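 Insect-cell-expressed human or rat P450 (with NADPH-P450 reductase, some also with cytochrome b5) at 0.1 pmol/µL in 100 mM potassium phosphate pH 7.4 with 10 mM MgCl2. DB868 (for M1) or M1 (for M2) was added at 5 µM (0.5% DMSO) and started with 2 mM NADPH. Stopped after 15 min with ice-cold acetonitrile, then HPLC-UV. Duplicate incubations.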

Data set [3] relates to Liver microsome. In words: Drug metabolism in human liver microsomes assessed as (Z)-N'-hydroxy-6-(5-(5-((Z)-N'-methoxycarbamimidoyl)pyridin-2-yl)furan-2-yl nicotinimidamide formation measured by HPLC-MS/MS analysis. The class given is ADME. Put shortly:
as §1

The subject of data set [4] is Liver microsome. In words: Prodrug conversion in rat liver microsomes assessed as elution time at 10 uM after 180 mins incubation by HPLC-UV chromatography. The following applies: 3 h. Format: ADME. The procedure, abridged:
(§4)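 HLM or RLM (0.5 mg/mL) were incubated in triplicate in 100 mM phosphate pH 7.4 with 10 mM MgCl2 and an NADPH-regenerating system (1 mM NADP+, glucose 6-phosphate, G6PDH). DB868 was 10 µM. Sampled up to 180 min. Prodrug and metabolites were measured by HPLC-UV at 359 nm and expressed relative to initial prodrug; DB829 LLOQ 50 nM.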

Data set [5] is described as follows: Drug metabolism in sandwich-cultured rat hepatocytes assessed as (Z)-6-(5-(5-carbamimidoylpyridin-2-yl)furan-2-yl)-N'methoxynicotinimidamide at 10 uM after 4 hrs of incubation by HPLC-MS/MS analysis. Format: ADME, cell-based, Hepatocyte. Put shortly: as §2
The subject of data set [6] is Trypanosoma brucei rhodesiense. In words: Antitrypanosomal activity against Trypanosoma brucei rhodesiense STIB900 infected po dosed mouse model. The class given is functional.
A further data set concerns the target Cytochrome P450 3A4 (Homo sapiens, UniProt P08684). In words: Prodrug conversion assessed as human recombinant CYP3A4-mediated (Z)-N'-hydroxy-6-(5-(5-((Z)-N'-methoxycarbamimidoyl)pyridin-2-yl)furan-2-yl) nicotinimidamide formation at 5 uM after 180 mins incubation by HPLC-UV chromatogram. Format: ADME. The following applies: recombinant enzyme, 15 min, in the assay text read “15 mins” for “180 mins”. The procedure, abridged:
as §3

For data set [7], the system named is Liver microsome. In words: Drug metabolism in rat liver microsomes assessed as (Z)-N'-hydroxy-6-(5-(5-((Z)-N'-methoxycarbamimidoyl)pyridin-2-yl)furan-2-yl nicotinimidamide formation measured by HPLC-MS/MS analysis. Format: ADME. Put shortly:
as §1

In data set [8] the test system is Liver microsome. In words: Drug metabolism in rat liver microsomes assessed as (Z)-N'-hydroxy-6-(5-(5-((Z)-N'-methoxycarbamimidoyl)pyridin-2-yl)furan-2-yl nicotinimidamide formation measured per mg of protein by HPLC-MS/MS analysis. The class given is ADME. Put shortly:
as §1

Data set [9] deals with Liver microsome. In words: Prodrug conversion in human liver microsomes assessed as elution time at 10 uM after 180 mins incubation by HPLC-UV chromatography. The following applies: 3 h. The class given is ADME. The procedure, abridged: as §4
Data set [10] can be described thus: Drug metabolism in sandwich-cultured rat hepatocytes assessed as fold increase in DB829 at 10 uM after 2 hrs of incubation by HPLC-MS/MS analysis. The class given is ADME, cell-based, Hepatocyte. Put shortly:
as §2

Chain of Cytochrome P450 3A4 (P08684 whole entry): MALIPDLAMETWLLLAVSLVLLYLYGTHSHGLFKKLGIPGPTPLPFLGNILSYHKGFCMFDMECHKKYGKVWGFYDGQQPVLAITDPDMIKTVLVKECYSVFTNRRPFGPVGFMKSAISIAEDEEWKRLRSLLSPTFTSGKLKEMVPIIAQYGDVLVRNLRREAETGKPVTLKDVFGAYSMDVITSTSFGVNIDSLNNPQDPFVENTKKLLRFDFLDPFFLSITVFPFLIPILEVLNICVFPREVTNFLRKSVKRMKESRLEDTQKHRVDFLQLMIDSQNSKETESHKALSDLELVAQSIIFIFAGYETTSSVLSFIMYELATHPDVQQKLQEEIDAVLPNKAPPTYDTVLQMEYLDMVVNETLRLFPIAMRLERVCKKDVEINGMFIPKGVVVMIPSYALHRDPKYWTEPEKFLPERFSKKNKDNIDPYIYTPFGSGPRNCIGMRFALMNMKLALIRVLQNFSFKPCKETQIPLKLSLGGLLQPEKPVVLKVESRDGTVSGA

Turning to `CO/N=C(\N)c1ccc(-c2ccc(-c3ccc(/C(N)=N/OC)cn3)o2)nc1.Cl`, the Vmax was 340 pmol/min in the data set with Liver microsome [1] and 12 pmol/min with Liver microsome [8]. Also, the Drug metabolism result (in data set [2]; at Cytochrome P450 1A2; in data set [5]; on Cytochrome P450 3A4) was “metabolite_detected” throughout. In addition, the Km in the data set with Liver microsome [3] was found to be 11 µM; with Liver microsome [7], 0.5 µM. Moreover, the Retention_time in the data set with Liver microsome [4] and in the data set with Liver microsome [9] was 18.5 min throughout. In addition, the Activity in data set [6] was found to be 100%. The “fold change (FC)” value in data set [10] came out at 23.
